Shown are actives, neighbours in structure and some others; about 0.94% of the full set was active somewhere.
GalR3 antagonist: human GalR3 antagonism | O60755 | HEK293 GalR3-CNG cAMP membrane potential fluorescence; galR3 body fused to GalR1 C-terminus | inhibition, % at 3 µM | hit rate 0.44% among 360,000 | AID 651719;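 active = inhibition above the screen-wide average plus 3 SD, cut at about 13% in these data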;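 note: forskolin and galanin both at EC90 stimulate the cells; cAMP rise reported by CNG channel membrane potential dye signal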
Arr AP2 block: human beta-arrestin and AP2 interaction inhibition. FITC-arrestin peptide / GST-AP2 beads, flow cytometry; AP2 beta2 appendage carries R879A mutation. inhibition, % at 10 µM. hit rate 0.31% among 340,000. AID 504490;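 active = inhibition above a set limit, near 3 SD of compounds lacking own fluorescence, cut at about 54% in these data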
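Assay system: GST-AP2 R879A bound to glutathione beads, E. coli-expressed; Medium: PBS with 0.05% Tween 20 and 0.1% BSA; Also added: fluorescein-tagged arrestin peptide at 50 nM final; Timing: 12 min plus 1 h, RT; Measured by: flow cytometry, FL1 (488/535 nm); Evaluation: percent drop in bead-associated FITC signal.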
NPR2 activator: GC-B (human) receptor activation; AID 1920062; hit rate 0.11% among 370,000; HEK293-GC-B cells, CNP EC30, cGMP TR-FRET; 0% at EC30 CNP, 100% saturating CNP; P20594; activation, % at 10 µM;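 active = activation at 10 µM reaching about 35% in either raw or pattern-adjusted values, limit read from the data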
NPR1 activator: GC-A (human) enzyme activation; AID 1671463; hit rate 0.14% among 370,000; activation, % at 10 µM; HEK293 GC-A cells, cGMP TR-FRET, EC30 ANP; 0% at EC30 ANP, 100% saturating ANP; P16066; in the data active = activation above about 40%
Target sequence (P16066 whole entry, looked up): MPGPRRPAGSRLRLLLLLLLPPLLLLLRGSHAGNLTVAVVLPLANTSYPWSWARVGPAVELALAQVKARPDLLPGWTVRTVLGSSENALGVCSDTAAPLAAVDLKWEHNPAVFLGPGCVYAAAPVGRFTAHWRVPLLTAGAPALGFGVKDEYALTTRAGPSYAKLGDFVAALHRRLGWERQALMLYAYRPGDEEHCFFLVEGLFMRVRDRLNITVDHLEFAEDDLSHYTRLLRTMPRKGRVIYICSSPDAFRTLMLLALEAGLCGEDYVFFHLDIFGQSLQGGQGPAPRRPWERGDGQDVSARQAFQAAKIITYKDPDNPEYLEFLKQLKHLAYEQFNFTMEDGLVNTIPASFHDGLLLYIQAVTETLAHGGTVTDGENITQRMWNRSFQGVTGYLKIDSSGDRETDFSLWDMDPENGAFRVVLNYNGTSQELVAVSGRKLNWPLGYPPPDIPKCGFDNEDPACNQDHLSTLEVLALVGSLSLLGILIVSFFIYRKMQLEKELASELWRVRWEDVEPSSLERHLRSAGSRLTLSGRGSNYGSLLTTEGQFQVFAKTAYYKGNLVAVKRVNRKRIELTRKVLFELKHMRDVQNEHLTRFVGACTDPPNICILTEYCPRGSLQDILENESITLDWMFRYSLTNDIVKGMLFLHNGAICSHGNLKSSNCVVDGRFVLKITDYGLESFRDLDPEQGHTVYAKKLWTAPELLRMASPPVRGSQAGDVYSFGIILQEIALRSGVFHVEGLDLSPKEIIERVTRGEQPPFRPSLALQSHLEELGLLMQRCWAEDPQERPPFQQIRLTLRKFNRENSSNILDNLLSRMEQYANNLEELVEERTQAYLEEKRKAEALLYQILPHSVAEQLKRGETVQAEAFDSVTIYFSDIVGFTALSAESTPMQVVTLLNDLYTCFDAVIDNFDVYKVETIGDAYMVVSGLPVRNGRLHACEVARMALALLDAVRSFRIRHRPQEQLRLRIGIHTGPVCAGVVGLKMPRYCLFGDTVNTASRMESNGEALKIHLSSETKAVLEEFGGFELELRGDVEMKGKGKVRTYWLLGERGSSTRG
Arr AP2 CP1: inhibitors of human beta-arrestin and AP2 interaction; inhibition, % at 10 µM; shares compounds with Arr AP2 block; GST-AP2 beads, FITC arrestin peptide binding, flow cytometry; GST-fused beta2-adaptin appendage, R879A mutant; hit rate 2% among 1,300;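 active = inhibition above a set limit, roughly 3 SD of non-fluorescent compound noise, cut at about 38% in these data; inactive = inhibition at or below that limit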;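 note: loss of bead fluorescence from 50 nM FITC arrestin peptide bound to appendage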
GST GSH counter: GST-GSH bead binding interference, counter-screen. shares compounds with Arr AP2 block. GST-fluorescein binding to GSH beads, fluorescence. inhibition, % at 10 µM. hit rate 2% among 1,300. AID 588338;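 active = inhibition above 50%, about 3 SD of the inhibition seen with non-fluorescent compounds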;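 note: fluorescein maleimide labelled GST captured on 4 micron glutathione beads; higher means more loss of bead fluorescence from quenching or blocked binding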
A number is an active result; . = inactive; / = no result shown.

SMILES	GalR3 antagonist	Arr AP2 block	NPR2 activator	NPR1 activator	Arr AP2 CP1	GST GSH counter
O=C(NCCN1CCOCC1)C1CCC(=O)N1Cc1ccccc1Cl (centres undefined)	.	.	.	.	.	.
O=C(Nc1ccc(OC(F)F)cc1)c1cc(S(=O)(=O)N2CCOCC2)ccc1N1CCCC1	.	.	.	.	.	.
Cc1ccc(S(=O)(=O)Nc2nc(-c3ccccc3)cs2)cc1	.	.	.	.	/	/
Cc1nn(-c2ccccn2)c2c1C(c1ccsc1)C1=C(CCCC1=O)N2 (centres undefined)	.	105	.	.	.	.
COc1ccc(CN(C)C(=O)c2cc(S(=O)(=O)N3CCOCC3)ccc2N2CCCC2)cc1	.	.	.	.	.	.
CC1CN(C(=O)COc2ccc3ccccc3c2Br)CC(C)O1 (centres undefined)	.	67.1	.	.	.	.
CCOC(=O)C1=C(COC(=O)CCOc2ccc(OCC)cc2)NC(=O)NC1C (centres undefined)	.	.	.	.	.	.
O=C(OCC#CCSc1nnc(-c2cccc3ccccc23)o1)c1ccccc1	/	/	.	.	/	/
COc1ccc(OCc2cc(=O)c3ccc4c(c3o2)C=CC(C)(C)O4)cc1OC	.	.	.	.	/	/
O=C(NC1CCCCCC1)c1cc(S(=O)(=O)N2CCOCC2)ccc1N1CCCCC1	.	.	.	.	.	.
Cc1cc(C(=O)Nc2cccc(S(=O)(=O)N3CCOCC3)c2)c2ccccc2n1	.	.	.	.	.	.
COc1cccc(NC(=O)CCCn2c(=O)[nH]c3ccccc3c2=O)c1	.	.	.	.	.	.
Cc1ccc(CNC(=O)c2ccc(N3CCCC3=O)cc2)cc1	.	.	.	.	/	/
COC(=O)c1cc(-c2ccc(C)c(C)c2)c(=O)n2c1CCC2	/	/	.	.	/	/
CCOc1ccc(S(=O)(=O)Nc2nc3ccccc3nc2Cl)cc1	.	.	.	.	/	/
COc1ccc(S(=O)(=O)N2CCCC(C(=O)N3CCCC3)C2)cc1OC (centres undefined)	.	69.1	.	.	.	.
COc1ccc(-n2c(C)c(C(C)=O)c(C(C)=O)c2C)cc1	.	.	.	.	/	/
CC(C)=CCCC(C)CN1CCC(n2nccc2NC(=O)c2cccnc2)CC1 (centres undefined)	.	59.8	.	.	.	.
N#Cc1c(N)nc2c3c(sc(=N)c2c1N)NC(=O)CC3c1c(F)cccc1Cl (centres undefined)	.	.	.	.	/	/
S=C(NCc1ccco1)Nc1cccc(Cl)c1	.	58.8	.	.	.	.
COc1ccc(CCNC(=O)c2[nH]c(C)c(C(C)=O)c2C)cc1	.	.	.	.	/	/
CCOc1ncccc1C(=O)Nc1ccc(OC)c(S(=O)(=O)N2CCCCC2)c1	.	.	.	.	.	.
O=C(CSc1nnc(-c2ccccn2)n1-c1ccccc1)c1ccc2c(c1)OCO2	/	/	.	.	/	/
O=C(CNC(=O)c1ccccc1Br)NCC(c1ccco1)N1CCCCC1 (centres undefined)	.	65.8	.	.	.	.
Cc1c(C(=O)NCCN2CCOC2=O)oc2c(F)cccc12	.	.	.	.	/	/
SMILES	GalR3 antagonist	Arr AP2 block	NPR2 activator	NPR1 activator	Arr AP2 CP1	GST GSH counter
CN(C)c1oc(COc2ccc(F)cc2)nc1C#N	.	55	.	.	.	.
O=C(Nc1cccs1)OC1CC2CC1[C@H]1CCCCN1C2 (some centres undefined)	/	/	.	.	/	/
CSc1ccccc1C(=O)Nc1cc(C)cc(C)c1	.	.	.	.	/	/
Cc1ccc(NC(=O)CC(=O)c2ccccc2)cc1C	.	.	.	.	.	.
Cc1cccc(C(=O)Nc2c3c(nn2C(C)(C)C)CS(=O)(=O)C3)c1	.	61.4	.	.	.	.
CCOC(=O)C1=C(COC(=O)CNC(=O)c2ccc(C(C)(C)C)cc2)NC(=O)NC1C (centres undefined)	.	.	.	.	/	/
O=C(COC(=O)C1(c2ccccc2F)CCCC1)NCc1cccs1	.	58	.	.	.	.
O=C(CNS(=O)(=O)c1ccccc1)N1CCN(c2ccccn2)CC1	/	/	.	.	/	/
CCOC(=O)C1=C(COC(=O)CNC(=O)c2ccc(C)cc2)NC(=O)NC1C (centres undefined)	.	.	.	.	/	/
O=C1/C(=C\c2ccc(-c3ccccc3Cl)o2)SC(=S)N1CC1CCCO1 (centres undefined)	.	73	.	.	42	.
COc1ccc(F)cc1C(=O)C1CCCN(Cc2cn(C)c3ccccc23)C1 (centres undefined)	.	54.5	.	.	.	.
Oc1c(CNc2ccccc2)cc(COCc2ccccc2)c2cccnc12	.	55	.	.	.	.
C/C(=N\NC(=O)CNc1ccc(F)cc1)c1cc2ccccc2o1	.	64	.	.	.	.
CCc1ccc2c(c1)NC(=O)C2(C)Cc1ccccc1 (centres undefined)	.	/	.	.	/	/
S=C1NCCN1c1ccc(Cl)cc1	.	/	.	.	/	/
C[C@@H]1CCCCO[C@@H](CN(C)C(=O)CCC(F)(F)F)[C@@H](C)CN([C@H](C)CO)C(=O)c2cc(NS(=O)(=O)c3cccs3)ccc2O1	.	/	.	.	/	/
COc1ccc(-c2c3c(=O)n(C)c(=O)n(C)c3cn2-c2ccccc2O)cc1	.	.	.	.	/	/
CCn1c(=O)n(CC)c2cc(N3CCCC3)c(NC(=O)c3ccc(C)cc3)cc21	.	.	.	.	.	/
COC(=O)c1cc2c(c3c4cc(F)ccc4n(S(=O)(=O)c4ccc(C)cc4)c13)C(=O)N(C)C2	.	/	.	.	/	/
CCS(=O)(=O)Nc1cccc(C2=NN(C(C)=O)C(c3cccs3)C2)c1 (centres undefined)	.	54.4	.	.	.	.
Cc1ccc(CNC(=O)C2CCC(=O)N2Cc2ccc(F)cc2)cc1 (centres undefined)	.	.	.	.	/	/
CCCCNC(=O)O[C@H]1CC[C@@]23CCCN2C(=O)CCC[C@H]3[C@H]1C	/	/	.	.	/	/
Cc1cc(NC(=O)c2cnn3c(C(F)F)cc(C4CC4)nc23)no1	.	.	.	.	/	/
CC(C)(C)S(=O)(=O)/C(C#N)=N/Nc1ccc(Cl)cc1	.	57	.	.	.	.
CC(Oc1cccc(Cl)c1)C(=O)Nc1cc(S(=O)(=O)N2CCOCC2)ccc1N1CCCC1 (centres undefined)	.	62	.	.	.	.
COc1ccc(C2C(C(=O)c3ccc(C)o3)=C(O)C(=O)N2c2cc(C)on2)cc1OC (centres undefined)	.	.	.	.	/	/
CCN(CC(=O)Nc1ccc(NC(C)=O)cc1)C(=O)CCCc1c[nH]c2ccccc12	.	62	.	.	.	.
CC(C)(C)C(=O)c1c(N)[nH]c(C(=O)c2ccccc2)c1-c1ccccc1	.	/	.	.	/	/
O=C(Oc1ccccc1Cl)c1ccc2c(=O)n3c(nc2c1)CCC3	.	.	.	.	/	/
CC(=O)/C(=N\Nc1ccccc1)Sc1nnc(-c2ccccc2)n1-c1ccccc1	.	91	.	.	.	.

Compound activity as filed in PubChem BioAssay.
